Compounds with a hit are over-represented: about 4.3% of the library has one in this group of screens.
Rin1 Abl inh: inhibitors of human Rin1-Abl protein interaction; P00519+Q13671; TR-FRET Rin1/Abl binding, biochemical; inhibition, % at 7.35 µM; hit rate 0.4% among 360,000; AID 588664; in the data active means inhibition above about 5%, passing the limit was not always enough
PREPL inh: inhibits the human prolyl oligopeptidase-like enzyme | Q4J6C6 | recombinant PREPL, fluorescence polarization activity-based probe | inhibition, % at 5.96 µM | hit rate 0.68% among 320,000 | AID 2751; in the data active means inhibition above about 43%;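 further: 0% = enzyme with DMSO and 100% = wells lacking enzyme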
Target sequence (Q4J6C6 whole entry, looked up): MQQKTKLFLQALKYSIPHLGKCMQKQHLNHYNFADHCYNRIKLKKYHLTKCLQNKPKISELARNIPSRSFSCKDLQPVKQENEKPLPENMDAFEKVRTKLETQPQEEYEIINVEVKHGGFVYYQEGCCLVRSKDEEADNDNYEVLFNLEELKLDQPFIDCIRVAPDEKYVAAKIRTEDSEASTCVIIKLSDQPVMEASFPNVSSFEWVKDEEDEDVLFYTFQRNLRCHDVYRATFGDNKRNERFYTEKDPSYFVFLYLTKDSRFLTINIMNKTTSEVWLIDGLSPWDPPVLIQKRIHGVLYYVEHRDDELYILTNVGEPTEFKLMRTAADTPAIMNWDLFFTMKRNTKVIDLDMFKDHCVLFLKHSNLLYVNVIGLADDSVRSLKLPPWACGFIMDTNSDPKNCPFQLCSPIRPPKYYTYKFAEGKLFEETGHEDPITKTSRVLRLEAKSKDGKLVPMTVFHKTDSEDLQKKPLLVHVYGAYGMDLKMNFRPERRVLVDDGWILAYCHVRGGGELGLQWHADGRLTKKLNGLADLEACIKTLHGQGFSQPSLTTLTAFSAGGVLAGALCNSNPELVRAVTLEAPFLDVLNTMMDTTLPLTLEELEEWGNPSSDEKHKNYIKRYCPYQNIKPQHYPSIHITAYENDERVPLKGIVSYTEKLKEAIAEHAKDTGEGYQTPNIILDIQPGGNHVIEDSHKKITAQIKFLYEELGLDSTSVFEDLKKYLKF
ALR inh: blocks human ALR sulfhydryl oxidase activity; P55789; purified ALR, DTT oxidation, H2O2 HRP-luminol luminescence; inhibition, % (test concentration not listed); hit rate 3.8% among 290,000;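 active means mean replicate inhibition above about 79%, with every replicate also reaching it, limit read from the data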
SUMO HTRF inh: SUMOylation inhibition. inhibition, % at 35 µM. hit rate 0.36% among 290,000. HTRF SUMOylation assay, SAE1/SAE2 + UBC9, in vitro; in the data active means inhibition above about 50%, passing the limit was not always enough
RBBP9 inhibitor: blocks human serine hydrolase RBBP9 | O75884 | recombinant RBBP9, FP-Rh probe fluorescence polarization | inhibition, % at 7.94 µM | hit rate 0.2% among 220,000 | AID 1515;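 active means inhibition above the campaign mean of all tested compounds plus 3 SD, cut at about 14% in these data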;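 further: plate controls were DMSO wells with RBBP9 for no effect and wells lacking RBBP9 protein for full effect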
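Measured by: FP readout at 525/598 nm; material: recombinant human RBBP9; also added: Serine-hydrolase probe FP-Rh, 375 nM pre-mixing; medium: Tris buffer pH 8.0, NaCl, Pluronic; replication: one well per compound; doses: one concentration, 7.94 µM nominal, 0.794% DMSO; timing: preincubation 30 min plus labeling 45 min at 25 °C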
UBC13 inh: inhibitors of human UBC13 polyubiquitin chain formation; TR-FRET; inhibition, % at 20 µM; hit rate 0.47% among 330,000; AID 485273; in the data active means inhibition above about 45%, passing the limit was not always enough
Active calls of the source: *; nt = no result given.

SMILES	Rin1 Abl inh	PREPL inh	ALR inh	SUMO HTRF inh	RBBP9 inhibitor	UBC13 inh
COc1ccccc1N1CC(C(=O)Nc2nnc(SCc3cccnc3)s2)CC1=O (centres undefined)	-1	1	88*	30	nt	1
S=C(c1cn(Cc2ccc(Br)cc2)c2ccccc12)N1CCOCC1	2	50*	7	-8	-5	1
Cc1ccc(CNC(=O)CN(C(=O)N2CCN(C)CC2)S(=O)(=O)c2ccc(C)cc2)cc1	2	-1	nt	nt	nt	0
C=C(C)C(=O)Nc1ccc(NC(C)C)cc1	0	0	99*	10	-15	3
COc1ccc(NC2CCCN(C(=O)CCC3=NNC(=O)CC3)C2)cc1 (centres undefined)	-2	1	87*	11	nt	-2
Cc1ccc(S(=O)(=O)c2nc(Nc3ccccc3C#N)sc2Cl)cc1	0	1	-4	-56	-9	2
O=C(CSc1ncnc2ccccc12)c1ccco1	-7	0	99*	17	-1	4
CCCN1CCN(C(=O)C(NC(=O)c2ccco2)C(C)C)CC1 (centres undefined)	5	4	-4	-5	nt	1
CCCC(=O)NC(c1cccs1)c1cc([N+](=O)[O-])c2cccnc2c1O (centres undefined)	3	1	-29	-24	-5	nt
O=C(Nc1ncnc2sc3c(c12)CCCCC3)c1ccco1	0	-11	97*	-12	-10	2
Cc1cc(C)c(S(=O)(=O)NCc2nc3nc(C)cc(C)n3n2)c(C)c1	-2	2	-16	-5	nt	-10
O=C(Cn1cc(C(F)(F)F)ccc1=O)Nc1ccc2c(c1)OCO2	2	nt	nt	nt	nt	nt
O=C1Nc2ccccc2Nc2ncccc21	-3	1	nt	-13	-7	-2
CCc1noc(C)c1C(=O)Nc1cc(S(=O)(=O)N2CCOCC2)ccc1N1CCN(CC)CC1	2	-1	-15	nt	nt	-3
COc1ccc(NS(=O)(=O)c2ccc3nc(COc4ccc(C#N)cc4)[nH]c3c2)cc1	2	-14	98*	1	-24	4
COC(=O)c1cccc(NC(=O)CCc2c(C)noc2C)c1	-3	1	-2	nt	nt	6
N#C/C(=N/Nc1ccc([N+](=O)[O-])cc1)C(=N)N1CCCCC1	-9	nt	nt	-1	-8	nt
O=C(Nc1nnc(-c2ccccn2)o1)c1cccc(Cl)c1	-5	10	nt	15	-9	-27
COc1ccc(C)cc1S(=O)(=O)NC(C)c1cnn(-c2ccccn2)c1C (centres undefined)	1	0	4	7	nt	-2
CC(C)OC(=O)CC1C(=O)NCCN1C(=O)COc1ccc(C(C)(C)C)cc1 (centres undefined)	-1	5	-2	2	nt	3
CN(Cc1ccc(F)cc1)C(=O)c1cc(COc2ccc(-n3cncn3)cc2)on1	2	nt	-16	11	nt	13
Cc1cnc(=O)[nH]c1SCC(=O)c1ccc(F)cc1	-5	-6	99*	12	nt	0
CCn1c(C)nc2cc(C(=O)NNS(=O)(=O)c3ccc(C)c(C)c3)ccc21	3	-2	81*	11	1	0
CC(Sc1ccc(Cl)cc1)C(=O)N(C)CC(=O)Nc1ccc(N2CCOCC2)cc1 (centres undefined)	0	-5	92*	nt	nt	-1
Fc1ccc(SCCc2ccncc2)cc1	-1	3	-3	-15	-5	6
SMILES	Rin1 Abl inh	PREPL inh	ALR inh	SUMO HTRF inh	RBBP9 inhibitor	UBC13 inh
Cc1nn(Cc2ccc(Cl)cc2Cl)c(C)c1NC(=O)CCl	0	15	90*	-2	-2	-3
COc1cc(SC#N)ccc1N=Cc1c(C)[nH]n(-c2ccc(C)c(C)c2)c1=O	4	5	94*	-7	-9	-18
O=C(COc1ccc(Cl)cc1Cl)Nc1ccc(C(=O)Nc2ccccc2C(=O)O)cc1	1	-8	-2	59*	nt	-5
S=c1[nH]ncn1NCc1ccc(Cl)cc1Cl	1	8	89*	14	-8	-6
O=C(c1cccs1)N1CCC(c2nc3c(nnn3Cc3ccccc3Cl)c(=O)[nH]2)CC1	1	3	-8	6	nt	14
CCOc1ccc(-c2cc(N3C(=O)Nc4ccccc4N3O)n[nH]2)cc1	3	9	98*	-4	-6	-1
COc1ccc(CCNC(=O)c2ccc3c(c2)NC(=O)C(CSCc2cc(C)ccc2C)N3)cc1OC (centres undefined)	nt	-2	99*	4	nt	-7
Cc1oc(-c2ccccc2F)nc1CS(=O)CC(=O)NCc1ccccc1 (centres undefined)	-3	-7	97*	8	nt	3
